# Reference: ChEMBL document CHEMBL1275496, “In vivo pharmacodynamic target investigation for micafungin against Candida albicans and C. glabrata in a neutropenic murine candidiasis model” (Antimicrob Agents Chemother, 2008)
# *1 amine or outer side, *2 acyl side, *3 side chain or, on linkers, in order; H or OH if unused. Where a SMILES comes first, the peptide text is derived from it. Bridges are numbered along the chain shown (N, C = ends). [ ]: non-standard residue; d: D form. The star is where a group is joined. hTyr(3S-OH,4S-OH,3'-OSO3H) = N[C@H](C(=O)O)[C@H](O)[C@@H](O)c1ccc(O)c(OS(=O)(=O)O)c1; Orn(4R-OH,5R-OH) = O=C([C@H](C[C@@H](O)[C@@H](O)N[*:3])N[*:1])[*:2]; Pro(3S-OH,4S-Me) = C[C@H]1CN[C@H](C(=O)O)[C@H]1O; X1 = CCCCCOc1ccc(-c2cc(-c3ccc(C(=O)*)cc3)no2)cc1; Gln(3R-OH) = NC(=O)C[C@@H](O)[C@H](N)C(=O)O; Hyp = O=C(O)[C@@H]1C[C@@H](O)CN1
# Assays:
# [1] = Ratio of AUC in ICR/Swiss neutropenic mouse at static dose of 2.4 mg/kg, ip after 24 hrs to MIC for Candida glabrata isolate 35315; format: functional; details: route intraperitoneal
# [2] = Ratio of fAUC in ICR/Swiss neutropenic mouse at 1-Log kill dose of 5.46 mg/kg, ip after 24 hrs to MIC for Candida glabrata isolate 5592; format: functional; details: route intraperitoneal
# [3] = Ratio of AUC in ICR/Swiss neutropenic mouse at 1-Log kill dose of 1.69 mg/kg, ip after 24 hrs to MIC for Candida glabrata isolate 32930; format: functional; details: route intraperitoneal
# Nakaseomyces glabratus [4] = assay: Antifungal activity against Candida glabrata isolate 35315 by CLSI method; format: functional
# Procedure, shortened: (§1)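 Broth microdilution per CLSI M27-A2. The MIC was read at partial inhibition (M1) and at complete inhibition (M2) against the drug-free control. Done in duplicate on four separate occasions and reported as the mean.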
# Candida albicans [5] = assay: Fungistatic activity against Candida albicans isolate 98-17 infected in ICR/Swiss neutropenic mouse after 24 hrs; format: functional
# Procedure, shortened: (§2)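 Neutropenic female ICR/Swiss mice received cyclophosphamide sc at 150 mg/kg on day −4, 100 mg/kg on day −1 and 100 mg/kg on day +2. Mice were infected iv via the tail vein, and ip micafungin in 0.15 M NaCl started 2 h later. Six dose levels from 0.078 to 80 mg/kg/24 h were given q24h for 4 days, 3 mice per dose. Kidney CFU were counted at 96 h. The static dose was derived from a sigmoid Emax (Hill) fit.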
# Nakaseomyces glabratus [6] = assay: Antifungal activity against Candida glabrata; format: functional
# Procedure, shortened: (§3)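 Broth microdilution MIC per CLSI M27-A2. Two endpoints were read against the drug-free control well: partial inhibition (M1, CLSI recommended) and complete inhibition (M2). Tests were run in duplicate on four separate occasions, and the value is the mean.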
# Nakaseomyces glabratus [7] = assay: Antifungal activity against Candida glabrata isolate 5376 by CLSI method; format: functional; procedure, shortened: as §3
# Nakaseomyces glabratus [8] = assay: Antifungal activity against Candida glabrata isolate 33616 infected in ICR/Swiss neutropenic mouse assessed as dose required for 1-log kill after 24 hrs; format: functional
# Procedure, shortened: (§4)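 Neutropenic mice (cyclophosphamide sc 150 mg/kg day −4, 100 mg/kg day −1 and +2) infected iv by tail vein 2 h before therapy. Micafungin given ip every 24 h for 4 days at six fourfold-spaced dose levels, 0.078–80 mg/kg/24 h, 3 mice per group. Kidney CFU read at 96 h. Hill-model fit; dose giving 1 log10 below start-of-therapy burden.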
# [9] = Ratio of AUC in ICR/Swiss neutropenic mouse at static dose of 0.41 mg/kg, ip after 24 hrs to MIC for Candida glabrata isolate 33609; format: functional; details: route intraperitoneal
# [10] = Ratio of fAUC in ICR/Swiss neutropenic mouse at 1-Log kill dose of 7.89 mg/kg, ip after 24 hrs to MIC for Candida glabrata isolate 33616; format: functional; details: route intraperitoneal
# [11] = Ratio of fAUC in ICR/Swiss neutropenic mouse at 1-Log kill dose of 4.08 mg/kg, ip after 24 hrs to MIC for Candida albicans isolate K1; format: functional; details: route intraperitoneal
# [12] = Ratio of fAUC in ICR/Swiss neutropenic mouse at static dose of 2.53 mg/kg, ip after 24 hrs to MIC for Candida albicans isolate 98-17; format: functional; details: route intraperitoneal
# [13] = Ratio of fAUC in ICR/Swiss neutropenic mouse at 1-Log kill dose of 6.70 mg/kg, ip after 24 hrs to MIC for Candida glabrata isolate 570; format: functional; details: dose 6.7 mg/kg; route intraperitoneal
# [14] = Ratio of fAUC in ICR/Swiss neutropenic mouse at 1-Log kill dose of 20.6 mg/kg, ip after 24 hrs to MIC for Candida glabrata isolate 37661; format: functional; details: route intraperitoneal
# Candida albicans [15] = assay: Antifungal activity against Candida albicans; format: functional; procedure, shortened: as §3
# Nakaseomyces glabratus [16] = assay: Antifungal activity against Candida glabrata isolate 33609 infected in ICR/Swiss neutropenic mouse assessed as dose required for 1-log kill after 24 hrs; format: functional; procedure, shortened: as §4
# [17] = Ratio of fAUC in ICR/Swiss neutropenic mouse at 1-Log kill dose of 10.4 mg/kg, ip after 24 hrs to MIC for Candida albicans isolate 98-210; format: functional; details: route intraperitoneal
# [18] = Ratio of AUC in ICR/Swiss neutropenic mouse at static dose of 3.88 mg/kg, ip after 24 hrs to MIC for Candida glabrata isolate 33616; format: functional; details: route intraperitoneal
# [19] = Ratio of fAUC in ICR/Swiss neutropenic mouse at 1-Log kill dose of 4.26 mg/kg, ip after 24 hrs to MIC for Candida glabrata isolate 34341; format: functional; details: route intraperitoneal
# Nakaseomyces glabratus [20] = assay: Antifungal activity against Candida glabrata isolate 37661 by CLSI method; format: functional; procedure, shortened: as §1
# Nakaseomyces glabratus [21] = assay: Antifungal activity against Candida glabrata isolate 34341 infected in ICR/Swiss neutropenic mouse assessed as dose required for 1-log kill after 24 hrs; format: functional; procedure, shortened: as §4
# [22] = AUC (0 to infinity) in Candida infected ICR/Swiss neutropenic mouse at 20 mg/kg, ip; format: ADME, organism-based; design: time infinity, dose 20 mg/kg, route intraperitoneal; details: plasma
# Procedure, shortened: (§5)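 Single intraperitoneal micafungin doses (80, 20, 5 mg/kg in 0.2 ml, 0.15 M NaCl) given to infected neutropenic mice. Serum was taken from 3 mice per time point at 1, 2, 4, 6, 8, 12, 24 and 48 h. Drug was measured by microbiologic assay with C. albicans K1 (LLOQ 0.12 μg/ml). Noncompartmental analysis; half-life by nonlinear least squares; AUC by trapezoidal rule.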
# [23] = Ratio of AUC in ICR/Swiss neutropenic mouse at static dose of 2.84 mg/kg, ip after 24 hrs to MIC for Candida albicans isolate 98-210; format: functional; details: route intraperitoneal
# Mus musculus = assay: (§6) Cmax in Candida infected ICR/Swiss neutropenic mouse at 20 mg/kg, ip; format: ADME, organism-based; design: dose 20 mg/kg, route intraperitoneal; details: in vivo; procedure, shortened: as §5
# [24] = as §6; format: ADME, organism-based; design: dose 20 mg/kg, route intraperitoneal; details: ICR/Swiss, in vivo; procedure, shortened: as §5
# Candida albicans [25] = assay: Fungistatic activity against Candida albicans isolate K1 infected in ICR/Swiss neutropenic mouse after 24 hrs; format: functional; procedure, shortened: as §2
# Nakaseomyces glabratus [26] = assay: Antifungal activity against Candida glabrata isolate 5592 by CLSI method; format: functional; procedure, shortened: as §3
# [27] = Ratio of fAUC in ICR/Swiss neutropenic mouse at static dose of 2.84 mg/kg, ip after 24 hrs to MIC for Candida albicans isolate K1; format: functional; details: route intraperitoneal
# Nakaseomyces glabratus [28] = assay: Antifungal activity against Candida glabrata isolate 570 by CLSI method; format: functional; procedure, shortened: as §3
# Candida albicans [29] = assay: Antifungal activity against Candida albicans isolate 98-210 by CLSI method; format: functional; procedure, shortened: as §3
# Nakaseomyces glabratus [30] = assay: Fungistatic activity against Candida glabrata isolate 513 infected in ICR/Swiss neutropenic mouse after 24 hrs; format: functional; procedure, shortened: as §2
# Nakaseomyces glabratus [31] = assay: Antifungal activity against Candida glabrata isolate 35315 infected in ICR/Swiss neutropenic mouse assessed as dose required for 1-log kill after 24 hrs; format: functional; procedure, shortened: as §4
# Nakaseomyces glabratus [32] = assay: Antifungal activity against Candida glabrata isolate 32930 by CLSI method; format: functional; procedure, shortened: as §3
# Nakaseomyces glabratus [33] = assay: Fungistatic activity against Candida glabrata isolate 35315 infected in ICR/Swiss neutropenic mouse after 24 hrs; format: functional; procedure, shortened: as §2
# Nakaseomyces glabratus [34] = assay: Fungistatic activity against Candida glabrata isolate 5376 infected in ICR/Swiss neutropenic mouse after 24 hrs; format: functional; procedure, shortened: as §2
compound,measurement,setting,value
"CCCCCOc1ccc(-c2cc(-c3ccc(C(=O)N[C@H]4C[C@@H](O)[C@@H](O)NC(=O)[C@@H]5[C@@H](O)[C@@H](C)CN5C(=O)[C@H]([C@H](O)CC(N)=O)NC(=O)[C@H]([C@H](O)[C@@H](O)c5ccc(O)c(OS(=O)(=O)O)c5)NC(=O)[C@@H]5C[C@@H](O)CN5C(=O)[C@H]([C@@H](C)O)NC4=O)cc3)no2)cc1 [MICAFUNGIN] (X1-[Orn(4R-OH,5R-OH)]T[Hyp][hTyr(3S-OH,4S-OH,3'-OSO3H)][Gln(3R-OH)][Pro(3S-OH,4S-Me)]; lactam 1-C)",RatioAUC/MIC,[1],1103
same,fAUC/MIC,[2],25
same,RatioAUC/MIC,[3],3107
same,MIC,Nakaseomyces glabratus [4],0.12 µg/mL
same,MIC50,Nakaseomyces glabratus [4],0.06 µg/mL
same,Activity,Candida albicans [5],2.53 mg/kg
same,MIC50,Nakaseomyces glabratus [6],0.015 µg/mL
same,MIC90,Nakaseomyces glabratus [6],0.015 µg/mL
same,MIC,Nakaseomyces glabratus [7],0.016 µg/mL
same,MIC50,Nakaseomyces glabratus [7],0.008 µg/mL
same,Activity,Nakaseomyces glabratus [8],7.89 mg/kg
same,RatioAUC/MIC,[9],753
same,fAUC/MIC,[10],2.2
same,fAUC/MIC,[11],18.8
same,fAUC/MIC,[12],5.9
same,fAUC/MIC,[13],30.2
same,fAUC/MIC,[14],5.2
same,MIC50,Candida albicans [15],0.015 µg/mL
same,MIC90,Candida albicans [15],0.03 µg/mL
same,Activity,Nakaseomyces glabratus [16],1.4 mg/kg
same,fAUC/MIC,[17],46
same,RatioAUC/MIC,[18],428
same,fAUC/MIC,[19],4.9
same,MIC,Nakaseomyces glabratus [20],0.25 µg/mL
same,MIC50,Nakaseomyces glabratus [20],0.25 µg/mL
same,Activity,Nakaseomyces glabratus [21],4.26 mg/kg
same,AUC(0-inf),[22],520 µg·h/mL
same,RatioAUC/MIC,[23],5200
same,Cmax,Mus musculus,28000 ng/mL
same,Cmax,[24],28000 ng/mL
same,Activity,Candida albicans [25],2.84 mg/kg
same,MIC,Nakaseomyces glabratus [26],0.03 µg/mL
same,MIC50,Nakaseomyces glabratus [26],0.016 µg/mL
same,fAUC/MIC,[27],13
same,MIC,Nakaseomyces glabratus [28],0.03 µg/mL
same,MIC50,Nakaseomyces glabratus [28],0.016 µg/mL
same,MIC,Candida albicans [29],0.03 µg/mL
same,MIC50,Candida albicans [29],0.016 µg/mL
same,Activity,Nakaseomyces glabratus [30],1.34 mg/kg
same,Activity,Nakaseomyces glabratus [31],3.77 mg/kg
same,MIC,Nakaseomyces glabratus [32],0.016 µg/mL
same,MIC50,Nakaseomyces glabratus [32],0.008 µg/mL
same,Activity,Nakaseomyces glabratus [33],2.4 mg/kg
same,Activity,Nakaseomyces glabratus [34],0.9 mg/kg
